Starred links: 1 amine or outer side, 2 acyl side, 3 side chain; linkers in the order of their positions; H or OH if unused. Positions of bridges follow the written chain, without caps; N, C: chain ends. Non-standard residues stand in square brackets, D forms with d. Residues, ends and D or L forms follow the SMILES beside them. Chains are numbered I, II in the order given. Actinocin(9to1) = Cc1c2oc3c(C)ccc(C(=O)[*:1])c3nc-2c(C(=O)[*:2])c(N)c1=O; NMeV = CN[C@H](C(=O)O)C(C)C; Sar = CNCC(=O)O
Key:
Calf thymus DNA = test: Binding affinity to calf thymus DNA assessed as reduction in DNA peak by pre-incubation method; format: nucleic-acid assay; set-up: concentration or dose not given beside the values; settings: Bos taurus
Procedure, shortened: (§1)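 Nucleic acid at 0.1 mg/ml in water; test substance at 1.0 mg/ml in water or MeOH, mixed 1:1 (v/v) and held at ambient temperature for 5–30 min. 40 or 80 µl injected onto a C18 reversed-phase column equilibrated in H2O-MeOH (80:20), 1 ml/min, with 254 nm detection. The free nucleic-acid peak (~1.2 min) was compared with nucleic acid injected alone.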

Nucleic Acid = test: Binding affinity to yeast tRNA assessed as reduction in tRNA peak by pre-incubation method; format: nucleic-acid assay; set-up: concentration or dose not given beside the values; settings: Saccharomyces cerevisiae; procedure, shortened: as §1

Compound	Activity (Calf thymus DNA)	Activity (Nucleic Acid)
COc1cc2c(c3c1c(=O)c1ccccc1n3C)C=CC(C)(C)O2	< 30%	
C=C1C(=O)O[C@H]2[C@H]1[C@@H](O)[C@H](O)C(C)=C1C[C@H]3O[C@@]3(C)[C@@H]12	30%	< 30%
CC[C@]1(O)C[C@@H]2CN(CCc3c([nH]c4ccccc34)[C@@](C(=O)OC)(c3cc4c(cc3OC)N(C)[C@H]3[C@@](O)(C(=O)OC)[C@H](OC(C)=O)[C@]5(CC)C=CCN6CC[C@]43[C@@H]65)C2)C1	> 70%	100%
COc1cccc2c1C(=O)c1c(O)c3c(c(O)c1C2=O)C[C@@](O)(C(=O)CO)C[C@@H]3O[C@H]1C[C@H](N)[C@H](O)[C@H](C)O1	100%	100%
C=C1C(=O)O[C@@H]2C3O[C@]3(C)CC/C=C(\C)CC[C@@H]12 (stereo partly specified)	30%	< 30%
BLEOMYCIN	< 30%	> 70%
Cc1c2ccncc2c(C)c2c1[nH]c1ccccc12	> 70%	30%
C=C1C(=O)O[C@H]2[C@H]1[C@@H](O)[C@H](OC(=O)C=C(C)C)C(C)=C1C[C@H]3O[C@@]3(C)[C@@H]12	30%	
CC[n+]1c(-c2ccccc2)c2cc(N)ccc2c2ccc(N)cc21	100%	100%
Nc1c2ccccc2nc2ccccc12	> 70%	100%
CC(C)=CC(=O)O[C@@H]1C(C)=C2C(=O)C=C(C)[C@]2(O)[C@H]2OC(=O)C[C@@H]2[C@H]1O	30%	
COc1cc2c(ccc3c4cc(OC)c(OC)cc4c[n+](C)c23)cc1O	100%	100%
COc1ccc2c(c1)c1ccnc3ccc(=O)n2c31	30%	
Cc1c2oc3c(C)ccc(C(=O)N[C@@H]4C(=O)N[C@H](C(C)C)C(=O)N5CCC[C@H]5C(=O)N(C)CC(=O)N(C)[C@@H](C(C)C)C(=O)O[C@@H]4C)c3nc-2c(C(=O)N[C@@H]2C(=O)N[C@H](C(C)C)C(=O)N3CCC[C@H]3C(=O)N(C)CC(=O)N(C)[C@@H](C(C)C)C(=O)O[C@@H]2C)c(N)c1=O (I: T[dV]P[Sar][NMeV] / II: T[dV]P[Sar][NMeV]; ester I:1-I:C, II:1-II:C; linker I:N-II:N via Actinocin(9to1))	30%	< 30%
COc1cc2c(c(OC)c1OC)-c1ccc(OC)c(=O)cc1[C@@H](NC(C)=O)CC2	< 30%	< 30%
COC(=O)CC1(O)C=CC(=O)C=C1	30%	< 30%
CC[C@]1(O)C[C@H]2CN(CCc3c([nH]c4ccccc34)[C@@](C(=O)OC)(c3cc4c(cc3OC)N(C=O)[C@H]3[C@@](O)(C(=O)OC)[C@H](OC(C)=O)[C@]5(CC)C=CCN6CC[C@]43[C@@H]65)C2)C1	> 70%	100%
COc1cccc2c1C(=O)c1c(O)c3c(c(O)c1C2=O)C[C@@](O)(C(C)=O)C[C@@H]3O[C@H]1C[C@H](N)[C@H](O)[C@H](C)O1	100%	
